Series [1] has as its system U-87 MG. Kind of series: Induction of cell cycle arrest in human U87MG cells assessed as accumulation at S phase at 1 to 20 uM after 48 hrs by flow cytometric analysis. The series is classed as functional, cell-based. The conditions noted are these: U-87MG ATCC. In a few lines:
(§1)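 2 × 10^5 cells per dish exposed 48 h (1−20 μM per legend); harvested, fixed in cold 70% ethanol at −20 °C, stained with propidium iodide plus RNase A (100 U/mL) 30 min at room temperature; percentage in G1, S, G2/M by flow cytometry. Three experiments in triplicate.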

Series [2] addresses T1, Mitogen-activated protein kinase; ERK1/ERK2 (Homo sapiens) (UniProt P27361+P28482). Nature of the series: Induction of Erk1/2 phosphorylation in human T98G cells at 20 uM measured after 24 hrs by Western blot analysis in presence of 5 mM of NAC. The series is classed as cell-based. A digest of the protocol: (§2)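 T98G exposed to 20 μM for 5−120 min or 24 h, with or without 5 mM NAC. Lysates (Tris/deoxycholate/SDS/IGEPAL with protease and phosphatase inhibitors) immunoblotted with anti-p-ERK, ERK1/2 (1:1000), p-p38, p38; ECL detection; phospho signals normalized to total ERK1/2 or p38. Three experiments.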

The subject of series [3] is T98G. Nature of the series: Anticancer activity against human T98G cells assessed as decrease in cell viability at 50 uM after 48 hrs by MTT assay. The series is classed as functional. A digest of the protocol: (§3)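 Cells (T98G, U87-MG, NHA; 3 × 10^4 per well) plated, next day exposed to serial dilutions (1−50 μM) for 48 h at 37 °C, 5% CO2. MTT (5 mg/mL) added for 3 h; crystals solubilized in 50% DMF/20% SDS pH 4.5; OD at 620 nm. Viability = % of DMSO (0.1% final) controls. Means ± SEM, three experiments in triplicate.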

Series [4] relates to T98G. Nature of the series: Induction of cell cycle arrest in human T98G cells assessed as accumulation at G0/G1 phase at 1 to 20 uM after 48 hrs by flow cytometric analysis. The class given is functional, cell-based. A digest of the protocol:
as §1

The target of series [5] is T1, Mitogen-activated protein kinase; ERK1/ERK2 (Homo sapiens). Kind of series: Induction of Erk1/2 phosphorylation in human T98G cells at 20 uM measured every 5 mins for 2 hrs by Western blot analysis in presence of 5 mM of NAC. The class given is cell-based. A digest of the protocol: as §2
A short description of series [6]: Cytotoxicity against normal human astrocytes assessed as decrease in cell viability after 48 hrs by MTT assay. The class given is cell-based. The conditions noted are these: astrocyte. In a few lines:
as §3

For series [7], the target named is T2, MAP kinase p38 (Homo sapiens) (UniProt O15264+Q15759+Q16539+P53778). Kind of series: Induction of p38 phosphorylation in human T98G cells at 20 uM measured after 24 hrs by Western blot analysis. The class given is cell-based. A digest of the protocol:
as §2

Series [8] has as its system U-87 MG. Kind of series: Induction of apoptosis in human U87MG cells at 50 uM after 48 hrs by propidium iodide staining based flow cytometric analysis. The series is classed as functional, cell-based. The conditions noted are these: U-87MG ATCC. In a few lines: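 Cells treated 1−50 μM for 24 or 48 h, washed in PBS, resuspended in 0.1% sodium citrate, 0.1% Triton X-100, 50 μg/mL propidium iodide, 30 min at 4 °C in dark. Nuclei analyzed by flow cytometry, DNA on log scale, debris gated out; percent hypodiploid (sub-G1) nuclei reported. Three experiments in triplicate.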

Series [9] concerns T98G. Nature of the series: Induction of apoptosis in human T98G cells assessed as increase in mitochondrial depolarization at 20 uM after 24 hrs by […] fluorescence analysis. The series is classed as functional. A digest of the protocol:
(§4)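 T98G treated with 20 μM for 4−24 h (NAC 5 mM where stated), then loaded with 5 nM TMRE for 30 min at 37 °C; fluorescence by flow cytometry (FL-2); percentage of cells with depolarized mitochondria reported. Three experiments in triplicate (n = 3 for NAC set).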

Series [10] has as its system T98G. Nature of the series: Induction of apoptosis in human T98G cells assessed as increase in mitochondrial depolarization at 20 uM by […] fluorescence analysis. To be noted: TDE = time-dependent effect. The series is classed as functional, cell-based. A digest of the protocol: as §4
Series [11] relates to T98G. Nature of the series: Induction of apoptosis in human T98G cells at 20 uM after 48 hrs by flow cytometric analysis pretreated with 5 uM p38 inhibitor SB203580 for 1 hr. The class given is functional, cell-based. In a few lines:
(§5)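 T98G pretreated with PD98059 (20 μM, 30 min), SB203580 (5 μM, 1 h) or SP600125 (5 μM, 1 h), then exposed to 20 μM for 48 h; hypodiploid nuclei quantified by propidium iodide flow cytometry. Means ± SEM, three experiments in triplicate.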

Series [12] deals with T2, MAP kinase p38 (Homo sapiens). Kind of series: Induction of p38 phosphorylation in human T98G cells at 20 uM after 30 to 60 mins for 2 hrs by Western blot analysis in presence of 5 mM NAC. The class given is cell-based. In a few lines: as §2
Series [13] relates to T98G. Nature of the series: Induction of apoptosis in human T98G cells assessed as increase in ROS production at 20 uM measured every 5 mins for 5 to 120 mins by DCFH-DA staining-based flow cytometric analysis. The series is classed as functional, cell-based. A digest of the protocol:
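T98G incubated with 20 μM, with or without 5 mM NAC pretreatment, for 5−120 min or 24 h; washed, resuspended at 2 × 10^5 cells/mL in HBSS with 10 μM DCFH-DA, 20 min at 37 °C; DCF fluorescence read by flow cytometry (FL1), also viewed by fluorescence microscopy.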

Series [14] relates to T98G. Nature of the series: Induction of apoptosis in human T98G cells assessed as increase in cytosolic cytochrome c release at 20 uM after 8 hrs by Western blot analysis. The series is classed as functional, cell-based. In a few lines:
(§6)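 T98G exposed to 20 μM for various times (0−48 h), NAC 5 mM where stated. Total lysates, or digitonin-permeabilized cytosolic and mitochondrial fractions (10000g, 15 min, 4 °C) for cytochrome c, blotted for caspase-3, caspase-9, PARP (1:1000), Bcl-2 (1:500), cytochrome c; β-actin loading control; ECL detection. Three experiments.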

Series [15] concerns the target T2, MAP kinase p38 (Homo sapiens). Kind of series: Induction of p38 phosphorylation in human T98G cells at 20 uM after 30 to 60 mins for 2 hrs by Western blot analysis. The class given is cell-based. In a few lines:
as §2

In series [16] the test system is T98G. Nature of the series: Induction of apoptosis in human T98G cells at 20 uM after 48 hrs by flow cytometric analysis pretreated with 5 uM JNK inhibitor SP600125 for 1 hr. The series is classed as functional, cell-based. In a few lines:
as §5

Series [17] deals with T98G. Kind of series: Induction of apoptosis in human T98G cells assessed as decrease in Bcl-2 expression at 20 uM after 48 hrs by Western blot analysis. The series is classed as functional, cell-based. In a few lines: as §6
For series [18], the system named is T98G. Nature of the series: Induction of apoptosis in human T98G cells assessed as increase in ROS production at 20 uM after 48 hrs by DCFH-DA staining-based flow cytometric analysis in presence of 5 mM NAC. The series is classed as functional, cell-based.
Series [19] is described as follows: Toxicity in mouse. The class given is organism-based. To be noted: in vivo.
Series [20] deals with T98G. Kind of series: Induction of apoptosis in human T98G cells assessed as caspase activation at 20 uM after 24 hrs pretreated with 25 uM pancaspase inhibitor Z-VAD-FMK. The class given is functional, cell-based. In a few lines: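 T98G pretreated with Z-VAD-FMK (25 μM), then exposed to test agent; apoptotic (hypodiploid) nuclei quantified by propidium iodide flow cytometry. Means ± SEM, three experiments in triplicate.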

In series [21] the test system is U-87 MG. Nature of the series: Induction of cell cycle arrest in human U87MG cells assessed as accumulation at G2/M phase at 1 to 20 uM after 48 hrs by flow cytometric analysis. The series is classed as functional, cell-based. To be noted: U-87MG ATCC. A digest of the protocol:
as §1

In series [22] the test system is T98G. Kind of series: Anticancer activity against human T98G cells assessed as decrease in cell viability at 10 uM after 48 hrs by MTT assay. The class given is functional, cell-based. In a few lines: as §3
The subject of a further series is U-87MG ATCC. Kind of series: Anticancer activity against human U87MG cells assessed as decrease in cell viability at 50 uM after 48 hrs by MTT assay. The series is classed as functional, cell-based. In a few lines: as §3
The test system of series [23] is T98G. Kind of series: Induction of apoptosis in human T98G cells assessed as increase in mitochondrial depolarization at 20 uM after 4 hrs by […] fluorescence analysis. The series is classed as functional, cell-based. In a few lines:
as §4

Activity calls are given as the source filed them. The calls are words filed in the database; no cut-off is given here.

T1 sequence (P27361 whole entry, looked up): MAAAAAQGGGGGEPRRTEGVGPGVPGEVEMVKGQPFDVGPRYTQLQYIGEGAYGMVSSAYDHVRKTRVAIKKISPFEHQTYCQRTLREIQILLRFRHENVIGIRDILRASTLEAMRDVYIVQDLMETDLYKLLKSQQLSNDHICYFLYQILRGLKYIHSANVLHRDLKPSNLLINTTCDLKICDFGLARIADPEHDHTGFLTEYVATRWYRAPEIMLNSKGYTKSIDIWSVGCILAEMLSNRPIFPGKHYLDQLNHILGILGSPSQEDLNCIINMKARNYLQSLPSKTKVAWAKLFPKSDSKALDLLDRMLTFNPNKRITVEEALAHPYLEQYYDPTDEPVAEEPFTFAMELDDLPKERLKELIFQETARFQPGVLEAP
T1 sequence (P28482 whole entry, looked up): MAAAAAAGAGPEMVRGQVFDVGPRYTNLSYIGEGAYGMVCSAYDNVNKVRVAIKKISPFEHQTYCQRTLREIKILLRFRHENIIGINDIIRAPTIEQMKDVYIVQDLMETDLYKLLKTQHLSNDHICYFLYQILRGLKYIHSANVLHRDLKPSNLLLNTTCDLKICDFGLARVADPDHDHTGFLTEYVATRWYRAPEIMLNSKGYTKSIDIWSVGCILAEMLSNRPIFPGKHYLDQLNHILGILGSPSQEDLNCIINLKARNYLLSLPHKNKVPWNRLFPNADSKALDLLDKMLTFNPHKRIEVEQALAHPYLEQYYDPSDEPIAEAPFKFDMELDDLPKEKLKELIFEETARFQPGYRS

As for `COc1cc(O)c(CC=C(C)C)c(O)c1C(=O)/C=C/c1ccc(O)cc1` [XANTHOHUMOL], the result (in the series on U-87 MG [1]; in [2]; with T98G [4]; in series [5]; in series [7]; in the series on T98G [11]) was inactive. Moreover, the result (in series [12]; with T98G [18]; in the series with T98G [20]; with U-87 MG [21]) was inactive. Further, the Activity in the series on T98G [3] was 70%; in [6], “Non-toxic”; with T98G [9] it was 50%; in the series with T98G [10] it was “tde”. Moreover, the outcome (in the series on U-87 MG [8]; with T98G [13]; with T98G [14]; in series [15]; in the series with T98G [16]; with T98G [17]) was Active. For the same compound, the outcome in the series on T98G [22], with U-87MG ATCC and in the series with T98G [23] was Active. Besides, the LD50 in series [19] was determined as 500 mg/kg.

These data come from ChEMBL document CHEMBL1932940, “Xanthohumol induces apoptosis in human malignant glioblastoma cells by increasing reactive oxygen species and activating MAPK pathways” (J Nat Prod, 2011).
